Data set [1] is described as follows: Clearance after i.v. administration of 2 mg/kg to Dogs. It is filed as ADME, organism-based, Canis lupus familiaris. Details: dose 2 mg/kg, route intravenous. Particulars: dog, in vivo, iv. The method, boiled down: (§1)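 Dogs received the parent sulfonamide iv at 2 mg/kg as a suspension. Parameters (t1/2, AUC/dose in ng h/mL, Cl in mL/h/kg, Vd in mL/kg) were derived from its plasma levels and reported as mean ± deviation.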

The target in data set [2] is T1, Prostaglandin G/H synthase 2 (Rattus norvegicus) (UniProt P35355).
T1 sequence (whole entry): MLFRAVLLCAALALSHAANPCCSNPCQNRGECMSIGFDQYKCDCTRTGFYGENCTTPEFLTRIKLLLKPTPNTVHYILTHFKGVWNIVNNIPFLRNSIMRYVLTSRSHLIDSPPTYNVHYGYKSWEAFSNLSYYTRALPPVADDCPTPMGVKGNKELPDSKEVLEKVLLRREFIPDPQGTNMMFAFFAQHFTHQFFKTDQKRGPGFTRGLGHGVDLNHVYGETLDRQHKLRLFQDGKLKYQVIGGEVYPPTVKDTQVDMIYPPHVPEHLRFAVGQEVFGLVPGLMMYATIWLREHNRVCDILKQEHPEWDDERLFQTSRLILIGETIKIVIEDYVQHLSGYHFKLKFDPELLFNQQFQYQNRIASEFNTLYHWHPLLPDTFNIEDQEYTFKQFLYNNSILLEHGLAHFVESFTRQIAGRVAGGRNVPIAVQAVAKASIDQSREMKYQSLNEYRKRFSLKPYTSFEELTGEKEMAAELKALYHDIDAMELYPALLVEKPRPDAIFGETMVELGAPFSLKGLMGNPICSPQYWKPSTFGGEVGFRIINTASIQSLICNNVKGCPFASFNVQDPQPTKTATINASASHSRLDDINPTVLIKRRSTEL
The data set is described as follows: Percentage inhibition of rat carrageenan-induced paw edema after iv administration at 3 mg/kg. The data set is classed as functional, organism-based. Also on record: dose 3 mg/kg. An outline of the steps:
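Male Sprague–Dawley rats (150–175 g) were dosed iv at 3 mg/kg in PBS (1 mL/kg) 10 min before intraplantar injection of 0.1 mL 1% λ-carrageenan into the hindpaw. Paw volume was measured by water-displacement plethysmometry before and 1, 2, 3 and 4 h after treatment. % inhibition was calculated from the AUC of treated versus control animals.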
(In general: The carrageenan paw model is a standard test of acute inflammation.)

Data set [3] in a line: Area under curve after i.v. administration of 2 mg/kg to Dogs. The data set is classed as ADME, organism-based, Canis lupus familiaris. Particulars: dog, in vivo, iv. Details: dose 2 mg/kg, route intravenous. The method, boiled down: as §1
Data set [4] can be described thus: Half life after i.v. administration of 2 mg/kg to Dogs. Conditions: dog, in vivo, iv. The data set is classed as ADME, organism-based, Canis lupus familiaris. Details: dose 2 mg/kg, route intravenous. The method, boiled down: as §1
A short description of data set [5]: Volume of distribution after i.v. administration of 2 mg/kg to Dogs. The data set is classed as ADME, organism-based, Canis lupus familiaris. Conditions: dog, in vivo, iv. Also on record: dose 2 mg/kg, route intravenous. An outline of the steps: as §1
The nature of data set [6]: Area under curve after i.v. administration of 1 mg/kg to Dogs. The data set is classed as ADME, organism-based, Canis lupus familiaris. Particulars: dog, in vivo, iv. Also on record: dose 1 mg/kg, route intravenous. An outline of the steps: (§2)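 Dogs received the water-soluble phosphoramidic acid prodrug iv at 1 mg/kg as a solution. Parameters (t1/2, AUC/dose in ng h/mL, Cl in mL/h/kg, Vd in mL/kg) were derived from plasma levels of the released parent sulfonamide and reported as mean ± deviation.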

A short description of data set [7]: Clearance after i.v. administration of 1 mg/kg to Dogs. Details: dose 1 mg/kg, route intravenous. The data set is classed as ADME, organism-based, Canis lupus familiaris. Conditions: dog, in vivo, iv. An outline of the steps: as §2
A short description of data set [8]: Volume of distribution after i.v. administration of 1 mg/kg to Dogs. Also on record: dose 1 mg/kg, route intravenous. The data set is classed as ADME, organism-based, Canis lupus familiaris. Particulars: dog, in vivo, iv. An outline of the steps:
as §2

Take `COc1ccc(-c2c(Cl)ncn2-c2ccc(S(N)(=O)=O)cc2)cc1F` [CIMICOXIB]: in data set [1], the clearance was 0.292 L/h/kg. The same compound displayed an inhibition in data set [2] of 34.8%. In data set [3], this compound gave an AUC/dose of 3253.4 ng·h/mL. In addition, the half-life in data set [4] was 5 h. In addition, the Vd in data set [5] was 2.12 L/kg.
With `COc1ccc(-c2c(Cl)ncn2-c2ccc(S(=O)(=O)NP(=O)(O)O)cc2)cc1F`, the inhibition in data set [2] is 34.8%. For the same compound, the AUC/dose in data set [6] amounted to 3641.1 ng·h/mL. The half-life in data set [4] is 4.9 h. Besides, the clearance in data set [7] was 0.273 L/h/kg. This compound registered a Vd in data set [8] of 1.86 L/kg.
On to `CCC(=O)NS(=O)(=O)c1ccc(-c2c(-c3ccccc3)noc2C)cc1`, for which, in data set [2], the inhibition came out at 32.6%.

For orientation: clearance means the rate of elimination divided by the concentration. A higher clearance goes with a high capacity for elimination. Broadly, the inhibition is the change of the read-out against control, counted positive when it falls. One may read the half-life as how long it takes for the measured level to halve. A high value points to slow loss. The Vd is the apparent volume that relates the amount in the body to the concentration in plasma or blood. A lower Vd goes with confinement near the circulation.
